Measurements taken from ChEMBL document CHEMBL1135805 (J Med Chem, 2002).

Tests used:
[1] = test system: Breast cancer cell line; test: Potency relative to progesterone in reducing the difference in reversal of DOX accumulation between MDA-435/LCC6 and MDA-435/LCC6-MDRI cells; format: functional, Homo sapiens
Outline: (§1)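 They were then given test compound at five concentrations plus DOX (4 μM) or [³H] VBL (5 nM) for 3 h, in triplicate, and washed with ice-cold 0.15 M NaCl. DOX was extracted in 20% TCA and read by fluorescence (ex 500/em 580 nm); VBL was counted by scintillation. Values were corrected for cell number. EC50 is the concentration halving the accumulation difference between the two lines, interpolated from dose-response curves. […] Mean ± SE, ≥3 experiments.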

[2] = test system: Breast cancer cell line; test: To estimate the extent of resistance conferred by Pgp, the ratio of IC50 in MDA-435/LCC6-MDR1 and MDA-435/LCC6 cells (relative resistance of Pgp-positive cells) was used; format: functional, Homo sapiens
Outline: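 Retrovirally MDR1-transduced MDA435/LCC6^MDR1 and parental MDA435/LCC6 cells, 24 h after plating, exposed 5 days to graded agent concentrations. Fixed/stained with 0.5% crystal violet in 25% methanol, dye extracted in 0.1 M sodium citrate/25% methanol, A540. IC50 = concentration halving cell density versus untreated, interpolated.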

[3] = Potency relative to progesterone in reversing of [3H]- VBL accumulation in MDA-435/LCC6 (Pgp-negative) cells.; format: functional, Homo sapiens
Outline: (§2)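 Test compound at five concentrations was added with DOX (4 μM) or [³H] VBL (5 nM) for 3 h, in triplicate. Cells were washed in ice-cold 0.15 M NaCl. DOX was measured fluorometrically after TCA extraction and VBL by scintillation, both normalized to cell number. Pgp-specific EC50 values were corrected for these effects.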

[4] = Effect on reversal of [3H]- VBL accumulation in MDA-435/LCC6 (Pgp-negative) cells.; format: functional; details: Homo sapiens; outline: as §2
[5] = test system: Breast cancer cell line; test: Concentration that reduces the difference in reversal of DOX accumulation between MDA-435/LCC6 and MDA-435/LCC6-MDRI cells by 50%.; format: functional, cell-based; details: Homo sapiens; outline: as §1
[6] = Potency relative to progesterone in reversing of DOX accumulation in MDA-435/LCC6 (Pgp-negative) cells.; format: functional, Homo sapiens; outline: as §2
[7] = Growth inhibitory activity on MDA-435/LCC6 ([…]) human breast cancer cells.; format: functional, cell-based; details: Cancer cell lines
Outline: (§3)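 MDA435/LCC6 (Pgp-negative) and MDA435/LCC6^MDR1 (Pgp-positive) cells were plated 24 h, then exposed 5 days to test agents at a range of concentrations in growth medium. Cells were fixed and stained with 0.5% crystal violet in 25% methanol, and dye was eluted in 0.1 M sodium citrate/25% methanol and read at 540 nm. […] Mean ± SE, ≥3 experiments.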

[8] = Effect on reversal of DOX accumulation in MDA-435/LCC6 (Pgp-negative) cells.; format: functional; details: Homo sapiens; outline: as §2
[9] = Growth inhibitory activity on MDA-435/LCC6-MDRI ([…]) human breast cancer cells.; format: functional, cell-based; details: Cancer cell lines; outline: as §3
[10] = test system: Breast cancer cell line; test: Concentration that reduces difference in reversal of [3H]VBL accumulation between MDA-435/LCC6 and MDA-435/LCC6-MDRI cells by 50%; format: functional, cell-based; details: Homo sapiens
Outline: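 They were then given test compound at five concentrations plus DOX (4 μM) or [³H] VBL (5 nM) for 3 h, in triplicate, and washed with ice-cold 0.15 M NaCl. Values were corrected for cell number. EC50 is the concentration halving the accumulation difference between the two lines, interpolated from dose-response curves. Mean ± SE, ≥3 experiments.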

[11] = test system: Breast cancer cell line; test: Potency relative to progesterone in reducing the difference in reversing of [3H]VBL accumulation between MDA-435/LCC6 and MDA-435/LCC6-MDRI cells; format: functional, Homo sapiens; outline: as §1
[12] = test system: Breast cancer cell line; test: Ratio of effect of compound on VBL accumulation (antiPgp activity) to its intrinsic cellular toxicity;; format: functional, Homo sapiens
[13] = test system: Breast cancer cell line; test: Ratio of effect of compound on DOX accumulation (antiPgp activity) to its intrinsic cellular toxicity;; format: functional, Homo sapiens
Outline: (§4)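 Ratio IC50/EC50 of crystal violet cytotoxicity (5-day exposure) IC50 to the EC50 for DOX or [³H] VBL accumulation (3 h, 4 μM DOX or 5 nM VBL) in MDA435/LCC6 and MDA435/LCC6^MDR1 cells. Where no IC50 was reached, the highest non-toxic concentration tested, limited by solubility, was used.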

[14] = target: ATP-dependent translocase ABCB1 (Homo sapiens, UniProt P08183); test: TP_TRANSPORTER: reversal of Vinblastine accumulation (Vinblastine: 0.005 uM) in MDA435/LCC6 MDR1 cells; format: functional, cell-based, MDA-MB-435/LCC6 MDR1
Outline: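 VBL (5 nM) with test compound at five concentrations, in triplicate. Cells were rinsed with ice-cold 0.15 M NaCl and PBS, dried, trypsinized, and counted by scintillation; accumulation was corrected for cell number.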

[15] = test system: Breast cancer cell line; test: Concentration that reduces the difference in reversal of DOX accumulation between MDA-435/LCC6 and MDA-435/LCC6-MDRI cells by 50%; format: functional, cell-based; details: Homo sapiens
Outline: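 Ice-cold NaCl wash, overnight 20% TCA extraction at 4 °C in dark, fluorescence ex 500/em 580 nm against DOX standard curve, normalized to cell number.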

[16] = Growth inhibitory activity on MDA-435/LCC6 ([…]) human breast cancer cells; format: functional, cell-based; details: Cancer cell lines
Outline: (§5)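 Cells exposed 24 h after plating to test agents at several concentrations for 5 days. Crystal violet (0.5% in 25% methanol) fix/stain, dye extracted in 0.1 M sodium citrate/25% methanol, absorbance at 540 nm as percent of untreated controls.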

[17] = Growth inhibitory activity on MDA-435/LCC6-MDRI ([…]) human breast cancer cells; format: functional, cell-based; details: Cancer cell lines; outline: as §5
[18] = test system: Breast cancer cell line; test: Ratio of effect of compound on VBL accumulation (antiPgp activity) to its intrinsic cellular toxicity; format: functional, Homo sapiens; outline: as §4
[19] = test system: Breast cancer cell line; test: Ratio of effect of compound on DOX accumulation (antiPgp activity) to its intrinsic cellular toxicity; format: functional, Homo sapiens; outline: as §4
[20] = Potency relative to progesterone in reversing of DOX accumulation in MDA-435/LCC6 (Pgp-negative)cells; Not determined; format: functional, Homo sapiens

Sequence of ATP-dependent translocase ABCB1 (P08183 whole entry): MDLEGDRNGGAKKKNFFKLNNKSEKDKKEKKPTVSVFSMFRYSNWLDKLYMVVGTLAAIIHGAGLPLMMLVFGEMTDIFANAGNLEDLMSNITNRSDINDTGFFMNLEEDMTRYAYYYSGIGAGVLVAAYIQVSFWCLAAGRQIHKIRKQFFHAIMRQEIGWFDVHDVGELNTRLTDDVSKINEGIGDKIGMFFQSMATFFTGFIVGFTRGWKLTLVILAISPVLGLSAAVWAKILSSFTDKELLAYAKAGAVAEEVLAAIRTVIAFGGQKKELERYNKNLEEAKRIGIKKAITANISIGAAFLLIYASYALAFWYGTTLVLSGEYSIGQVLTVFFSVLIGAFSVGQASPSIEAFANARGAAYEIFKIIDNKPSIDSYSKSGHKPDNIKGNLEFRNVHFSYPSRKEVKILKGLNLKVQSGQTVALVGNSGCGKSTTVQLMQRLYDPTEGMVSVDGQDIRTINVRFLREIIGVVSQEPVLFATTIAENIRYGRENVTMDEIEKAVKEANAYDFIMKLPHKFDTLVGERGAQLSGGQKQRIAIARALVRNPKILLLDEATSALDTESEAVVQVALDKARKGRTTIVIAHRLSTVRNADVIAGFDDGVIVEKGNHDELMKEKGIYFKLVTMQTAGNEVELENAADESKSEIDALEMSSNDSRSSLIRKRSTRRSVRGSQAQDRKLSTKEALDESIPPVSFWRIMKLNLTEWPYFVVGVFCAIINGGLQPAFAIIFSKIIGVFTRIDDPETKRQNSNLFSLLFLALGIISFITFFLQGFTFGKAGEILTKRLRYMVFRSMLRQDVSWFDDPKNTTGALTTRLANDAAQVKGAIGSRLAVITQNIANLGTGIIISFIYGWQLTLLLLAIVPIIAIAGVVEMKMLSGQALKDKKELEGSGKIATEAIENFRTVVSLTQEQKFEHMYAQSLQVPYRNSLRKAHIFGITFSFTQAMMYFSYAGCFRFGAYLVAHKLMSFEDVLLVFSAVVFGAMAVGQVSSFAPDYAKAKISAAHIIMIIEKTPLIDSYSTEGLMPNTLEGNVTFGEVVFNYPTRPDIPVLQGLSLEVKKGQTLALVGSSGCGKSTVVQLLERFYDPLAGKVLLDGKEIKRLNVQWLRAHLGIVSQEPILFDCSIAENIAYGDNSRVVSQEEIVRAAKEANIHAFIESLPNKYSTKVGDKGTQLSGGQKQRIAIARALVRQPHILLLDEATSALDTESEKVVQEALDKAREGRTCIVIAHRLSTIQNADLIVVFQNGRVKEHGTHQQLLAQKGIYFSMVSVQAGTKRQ

| EC50 [4] [µM] | EC50 [5] [µM] | EC50 [14] [µM] | SMILES | Relative potency [1] | Relative resistance [2] | Relative potency [3] | Relative potency [6] | IC50 [7] [µM] | EC50 [8] [µM] | IC50 [9] [µM] | EC50 [10] [µM] | Relative potency [11] | Ratio [12] | Ratio [13] | EC50 [15] [µM] | IC50 [16] [µM] | IC50 [17] [µM] | Ratio [18] | Ratio [19] | Relative potency [20] |
| --- | --- | --- | --- | --- | --- | --- | --- | --- | --- | --- | --- | --- | --- | --- | --- | --- | --- | --- | --- | --- |
| 33.4 | 14.7 | – | CC(=O)[C@H]1CCC2C3C(CC[C@@]21C)[C@@]1(C)CCC(=O)C=C1C[C@H]3Sc1ccc(NC(=O)NS(=O)(=O)c2ccc(C)cc2)cc1 (stereo partly drawn) | 1.5 | 1.7 | 0.6 | 1.1 | 22.1 | 37 | 38.2 | 34.8 | 0.5 | 0.7 | 0.6 | – | – | – | – | – | – |
| – | – | 0.7 | CC(=O)C1CC[C@H]2[C@@H]3[C@H](Sc4ccc(NC(=O)N[C@H](C)c5ccccc5)cc4)CC4=CC(=O)CC[C@]4(C)[C@H]3CC[C@]12C (stereo partly drawn) | – | – | – | – | – | – | – | – | – | – | – | – | – | – | – | – | – |
| 0.9 | 0.6 | – | CC(=O)C1CCC2C3C(CC[C@]12C)[C@@]1(C)CCC(=O)C=C1C[C@H]3Sc1ccc(NC(=O)NCCCl)cc1 (stereo partly drawn) | 40.5 | 2.2 | 23.5 | 60.2 | 3.2 | 0.7 | 7.3 | 0.8 | 22.5 | 3.6 | 3.2 | – | – | – | – | – | – |
| 0.7 | 0.6 | – | CC(=O)[C@H]1CCC2C3C(CC[C@@]21C)[C@@]1(C)CCC(=O)C=C1C[C@H]3Sc1ccc(NC(=O)N[C@H](C)c2ccccc2)cc1 (stereo partly drawn) | 37.2 | – | 28.2 | 44.8 | – | 0.9 | – | 0.8 | 24.5 | – | – | – | > 20 | > 20 | >28.6 | >22.2 | – |
| – | 0.5 | – | C/C=C/C[C@@H](C)[C@@H](O)[C@H]1C(=O)N[C@@H](CC)C(=O)N(C)CC(=O)N(C)[C@@H](CC(C)C)C(=O)N[C@@H](C(C)C)C(=O)N(C)[C@@H](CC(C)C)C(=O)N[C@@H](C)C(=O)N[C@H](C)C(=O)N(C)[C@@H](CC(C)C)C(=O)N(C)[C@@H](CC(C)C)C(=O)N(C)[C@@H](C(C)C)C(=O)N1C [CYCLOSPORINE] | – | – | – | – | – | – | – | – | – | – | – | – | – | – | – | – | – |

| SMILES | EC50 [4] [µM] | EC50 [5] [µM] | EC50 [14] [µM] | Relative potency [1] | Relative resistance [2] | Relative potency [3] | Relative potency [6] | IC50 [7] [µM] | EC50 [8] [µM] | IC50 [9] [µM] | EC50 [10] [µM] | Relative potency [11] | Ratio [12] | Ratio [13] | EC50 [15] [µM] | IC50 [16] [µM] | IC50 [17] [µM] | Ratio [18] | Ratio [19] | Relative potency [20] |
| --- | --- | --- | --- | --- | --- | --- | --- | --- | --- | --- | --- | --- | --- | --- | --- | --- | --- | --- | --- | --- |
| CC(=O)[C@H]1CC[C@H]2[C@@H]3CCC4=CC(=O)CC[C@]4(C)[C@H]3CC[C@]12C [PROGESTERONE] | 21 | – | – | – | – | – | – | 27.4 | 42.2 | 36.4 | 18.7 | – | – | – | 22.3 | – | – | – | – | – |
| CCNC(=O)Nc1ccc(S[C@@H]2CC3=CC(=O)CC[C@]3(C)C3CC[C@]4(C)C(C(C)=O)CCC4C32)cc1 (stereo partly drawn) | 1.5 | 0.7 | – | 31.3 | – | 14 | – | – | 1 | – | 1.3 | 14.2 | – | >20 | – | > 20 | > 20 | >13.3 | – | 42.7 |
| COc1ccc(CCN(C)CCCC(C#N)(c2ccc(OC)c(OC)c2)C(C)C)cc1OC (stereo not drawn) | – | 2.4 | – | – | – | – | – | 65.8 | 4.1 | 63.4 | 1.2 | – | – | – | – | – | – | – | – | – |
